Assay [1] in a line: RPL19A-GFP modulators, yeast TOR pathway, confirmation, cell-based, S. cerevisiae, flow cytometry, cherry picks, mother/daughter gates (AID 2270;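 active = GFP response below 50% of the DMSO control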). The settings on record: S. cerevisiae RPL19A-GFP strain, 3 h, at 10 µM, stronger effect = lower value, 100 = same GFP as DMSO wells. Background: A flow cytometer gives signals particle by particle.
Assay [2] is described as follows: LAP4-GFP expression modulators in yeast, confirmation, cell-based, cherry picks, flow cytometry, mother/daughter gates (AID 2271;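 active = GFP response above 150% of the DMSO control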;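 also: ratio of sample to DMSO plate mean so 100% equals DMSO level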). To be noted: S. cerevisiae LAP4-GFP strain, 3 h, at 10 µM, stronger effect = higher value, 100 means same as DMSO control. In a few lines: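 System: Alexa 633-stained baker's yeast GFP-fusion strain / Medium: synthetic complete (SC) yeast growth medium / Doses: compound at 10 µM, single point / Times: 3 h treatment at 30 °C with rotation / Detection: HT flow cytometry, GFP fluorescence channel / Benchmarks: DMSO-only negative wells, rapamycin 400 ng/mL positive wells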

Assay [3] is described as follows: modulators of MEP2-GFP levels in yeast, confirmation, S. cerevisiae, flow cytometry GFP, cherry picks (AID 2272;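 active = GFP response above 150% of the DMSO control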;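 also: ratio of well signal to plate DMSO mean so 100% equals DMSO level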). The settings on record: S. cerevisiae MEP2-GFP strain, 3 h, at 10 µM, stronger effect = higher value.
The nature of assay [4]: AGP1-GFP expression modulators, hit retest, confirmation, cell-based, flow cytometry, S. cerevisiae, cherry picks (AID 2273).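 Also: median GFP channel fluorescence over the whole cell population gate.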 To be noted: S. cerevisiae AGP1-GFP strain, 3 h, at 10 µM.
The nature of assay [5]: modulators of CIT2-GFP expression in yeast, confirmation, S. cerevisiae, GFP fusion, cherry picks, mother/daughter gates (AID 2274). The settings on record: S. cerevisiae CIT2-GFP strain, flow cytometry, 3 h, at 10 µM, stronger effect = higher value.
[6] abbreviates: measured here: daughter cell gate.
Where [7] appears, read: measured here: mother cell gate.
Setting [8] is: measured here: daughter cell gate response.
Where [9] appears, read: measured here: mother cell gate response.

Among the data in PubChem BioAssay are GFP response vs DMSO, GFP response relative to DMSO and GFP response, % of DMSO values, retold here.

Activity calls are given as the source filed them.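 The calls were made as follows, unless noted: active = GFP response above 150% of the DMSO level; inconclusive = fewer than 70 events counted for a yeast strain; inactive = the rest.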

Regarding `O=[N+]([O-])c1ccc(SCCc2ccncc2)cc1`, the GFP response vs DMSO is 94.8% (inactive) in assay [1], 97.4% in assay [1] (setting [6]), 95.4% in assay [1] (setting [7]) and 96.2% (inactive) in assay [3]. Moreover, the GFP response relative to DMSO in assay [2] is 99.2% (inactive); in assay [2] (setting [8]), 99.2%; in assay [2] (setting [9]), 98.3%. Moreover, the GFP response, % of DMSO is 98.7% (inactive) in assay [4], 99.7% (inactive) in assay [5], 101% in assay [5] (setting [6]) and 101% in assay [5] (setting [7]).
For the compound `CC1=NOC(=O)/C1=C\c1ccc(-c2cc(Cl)ccc2Cl)o1`, the GFP response vs DMSO is 97.1% (inactive) in assay [1], 93.9% in assay [1] (setting [6]), 91.6% in assay [1] (setting [7]) and 118% (inactive) in assay [3]. For the same compound, the GFP response relative to DMSO in assay [2] was 195% (active); in assay [2] (setting [8]) it was 176%; in assay [2] (setting [9]), 186%. Further, the GFP response, % of DMSO was 100% (inactive) in assay [4], 114% (inactive) in assay [5], 121% in assay [5] (setting [6]) and 102% in assay [5] (setting [7]).
For the compound `Cc1ccc(CC2CC(=O)N(Cc3ccco3)C2=O)cc1` (centres undefined), the GFP response vs DMSO in assay [1] was 102% (inactive); in assay [1] (setting [6]), 101%; in assay [1] (setting [7]), 101%; in assay [3], 95.7% (inactive). For the same compound, the GFP response relative to DMSO in assay [2] is 93.8% (inactive); in assay [2] (setting [8]), 97.2%; in assay [2] (setting [9]) it was 94.2%. In addition, the GFP response, % of DMSO was 99.2% (inactive) in assay [4], 107% (inactive) in assay [5], 105% in assay [5] (setting [6]) and 109% in assay [5] (setting [7]).
For `CCCCN(CCCC)S(=O)(=O)c1ccc(C(=O)Nc2nnc(COC)o2)cc1`, the GFP response vs DMSO in assay [1] was 106% (inactive); in assay [1] (setting [6]), 106%; in assay [1] (setting [7]), 103%; in assay [3] it was 149% (inactive). Moreover, the values for the GFP response relative to DMSO in assay [2], in assay [2] (setting [8]) and in assay [2] (setting [9]) were 131% (inactive), 140% and 126%, respectively. Besides, the GFP response, % of DMSO in assay [4] was 106% (inactive); in assay [5] it was 100% (inactive); in assay [5] (setting [6]), 103%; in assay [5] (setting [7]) it was 101%.
Take `O=C(N/N=C/c1ccc(Cl)cc1Cl)c1cccc(F)c1`: the GFP response vs DMSO is 97% (inactive) in assay [1], 92.7% in assay [1] (setting [6]), 97.3% in assay [1] (setting [7]) and 103% (inactive) in assay [3]. The values for the GFP response relative to DMSO in assay [2], in assay [2] (setting [8]) and in assay [2] (setting [9]) were 104% (inactive), 98.2% and 109%, respectively. In addition, the GFP response, % of DMSO was 101% (inactive) in assay [4], 86% (inactive) in assay [5], 84.1% in assay [5] (setting [6]) and 84.8% in assay [5] (setting [7]).
For the compound `C/C(CCC12CC3CC(CC(C3)C1)C2)=N\NC(N)=S`, the GFP response vs DMSO in assay [1] is 87.9% (inactive); in assay [1] (setting [6]) it was 84.6%; in assay [1] (setting [7]), 90.7%; in assay [3], 98.3% (inactive). The GFP response relative to DMSO in assay [2] was 133% (inactive); in assay [2] (setting [8]) it was 125%; in assay [2] (setting [9]), 135%. In addition, the GFP response, % of DMSO in assay [4] is 96% (inactive); in assay [5] it was 89.8% (inactive); in assay [5] (setting [6]) it was 88.1%; in assay [5] (setting [7]), 87.8%.
As to `C=CCOc1ccc(C(=O)/C=C2/C(=O)Nc3ccccc32)cc1`, the GFP response vs DMSO is 97.6% (inactive) in assay [1], 93.6% in assay [1] (setting [6]), 97.2% in assay [1] (setting [7]) and 111% (inactive) in assay [3]. For the same compound, the GFP response relative to DMSO in assay [2] was 113% (inactive); in assay [2] (setting [8]) it was 108%; in assay [2] (setting [9]), 117%. For the same compound, the GFP response, % of DMSO in assay [4] was 112% (inactive); in assay [5] it was 95.2% (inactive); in assay [5] (setting [6]), 93.2%; in assay [5] (setting [7]), 93.4%.
As for `CSc1ccc(/C=C/C(=O)c2ccc(NC(=O)C(C)C)cc2)cc1`, the GFP response vs DMSO in assay [1] is 98.8% (inactive); in assay [1] (setting [6]), 97.5%; in assay [1] (setting [7]), 99.1%; in assay [3], 100% (inactive). Moreover, the results for the GFP response relative to DMSO in assay [2], in assay [2] (setting [8]) and in assay [2] (setting [9]) were 107% (inactive), 103% and 111%, respectively. The GFP response, % of DMSO is 93.5% (inactive) in assay [4], 92.6% (inactive) in assay [5], 93.2% in assay [5] (setting [6]) and 90.2% in assay [5] (setting [7]).
For `CCCc1[nH]nc2c1C(c1ccc(OCCN3CCOCC3)c(OC)c1)C(C#N)=C(N)O2` (centres undefined), the GFP response vs DMSO in assay [1] was 96.6% (inactive); in assay [1] (setting [6]), 96.4%; in assay [1] (setting [7]), 98.2%; in assay [3] it was 102% (inactive). In addition, the GFP response relative to DMSO in assay [2] is 97.9% (inactive); in assay [2] (setting [8]), 99.2%; in assay [2] (setting [9]) it was 96.1%. In addition, the GFP response, % of DMSO in assay [4] is 93.9% (inactive); in assay [5], 101% (inactive); in assay [5] (setting [6]) it was 103%; in assay [5] (setting [7]) it was 101%.
In the case of `Cc1cccc(NC(=O)c2ccccc2O)c1C`, the GFP response vs DMSO is 97.3% (inactive) in assay [1], 94.7% in assay [1] (setting [6]), 96.9% in assay [1] (setting [7]) and 99.3% (inactive) in assay [3]. Further, the GFP response relative to DMSO in assay [2] is 112% (inactive); in assay [2] (setting [8]), 104%; in assay [2] (setting [9]), 116%. Further, the GFP response, % of DMSO was 98.4% (inactive) in assay [4], 95.8% (inactive) in assay [5], 95.8% in assay [5] (setting [6]) and 94.9% in assay [5] (setting [7]).
Turning to `O=C(/C=C/c1ccc(F)cc1)c1ccccc1Br`, the GFP response vs DMSO was 98% (inactive) in assay [1], 98.1% in assay [1] (setting [6]), 98.3% in assay [1] (setting [7]) and 103% (inactive) in assay [3]. Besides, the GFP response relative to DMSO was 112% (inactive) in assay [2], 112% in assay [2] (setting [8]) and 116% in assay [2] (setting [9]). Besides, the GFP response, % of DMSO in assay [4] was 98.1% (inactive); in assay [5] it was 93.4% (inactive); in assay [5] (setting [6]) it was 93.7%; in assay [5] (setting [7]) it was 89.8%.
On to `COc1ccc(N=Cc2nc(-c3ccccc3)oc2OC(=O)c2ccccc2)cc1`, for which the GFP response vs DMSO in assay [1] was 101% (inactive); in assay [1] (setting [6]), 101%; in assay [1] (setting [7]), 101%; in assay [3], 94.4% (inactive). Also, the GFP response relative to DMSO in assay [2] is 108% (inactive); in assay [2] (setting [8]), 104%; in assay [2] (setting [9]), 111%. Further, the GFP response, % of DMSO is 98.1% (inactive) in assay [4], 93.4% (inactive) in assay [5], 92.1% in assay [5] (setting [6]) and 91.8% in assay [5] (setting [7]).
In the case of `Cc1ccc(S(=O)(=O)Cc2cc(F)c([N+](=O)[O-])cc2[N+](=O)[O-])cc1`, the GFP response vs DMSO is 74.2% (inactive) in assay [1], 88.4% in assay [1] (setting [6]), 62.6% in assay [1] (setting [7]) and 127% (inactive) in assay [3]. In addition, the GFP response relative to DMSO in assay [2] is 251% (active); in assay [2] (setting [8]), 146%; in assay [2] (setting [9]), 223%. Besides, the GFP response, % of DMSO in assay [4] is 105% (inactive); in assay [5], 89.7% (inactive); in assay [5] (setting [6]), 84.1%; in assay [5] (setting [7]), 72.8%.
Take `Cc1[nH]c2ccccc2c1C(=O)C(C)OC(=O)C1CCC1` (centres undefined): the GFP response vs DMSO was 98.2% (inactive) in assay [1], 98.1% in assay [1] (setting [6]), 97.8% in assay [1] (setting [7]) and 110% (inactive) in assay [3]. Moreover, the GFP response relative to DMSO in assay [2] is 100% (inactive); in assay [2] (setting [8]) it was 101%; in assay [2] (setting [9]), 100%. The GFP response, % of DMSO in assay [4] was 105% (inactive); in assay [5] it was 106% (inactive); in assay [5] (setting [6]) it was 103%; in assay [5] (setting [7]), 106%.
